Sampled rows, rich in hits. Any-hit rate of the full collection: about 4.3%.
APP 5'UTR act – activators of APP 5'UTR luciferase reporter, primary screen, SH-SY5Y cells; SH-SY5Y APP 5'UTR luciferase reporter, luminescence; zero percent = DMSO vehicle wells; 190,000 compounds, 1% hits; activation, % at 2 µM;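 active = activation above a set limit, based on mean plus 3 SD of controls, cut at about 140% in these data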
FLuc act counter – FLuc activators, initial screening, artefact control for FLuc-dependent activation tests, biochemical, ATPlite luminescence. Luciferin 4-monooxygenase (Photinus pyralis), P08659. ATPlite luciferase biochemical, 10 min; 0 = ATP-free wells, 1 = DMSO control. activation factor at 10 µM. 200,000 tested, under 10 active. AID 1027, 2008;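 active = luciferase activation factor, scaled between plate controls, of at least 2 with compound at 10 µM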
Target sequence (P08659 whole entry, looked up): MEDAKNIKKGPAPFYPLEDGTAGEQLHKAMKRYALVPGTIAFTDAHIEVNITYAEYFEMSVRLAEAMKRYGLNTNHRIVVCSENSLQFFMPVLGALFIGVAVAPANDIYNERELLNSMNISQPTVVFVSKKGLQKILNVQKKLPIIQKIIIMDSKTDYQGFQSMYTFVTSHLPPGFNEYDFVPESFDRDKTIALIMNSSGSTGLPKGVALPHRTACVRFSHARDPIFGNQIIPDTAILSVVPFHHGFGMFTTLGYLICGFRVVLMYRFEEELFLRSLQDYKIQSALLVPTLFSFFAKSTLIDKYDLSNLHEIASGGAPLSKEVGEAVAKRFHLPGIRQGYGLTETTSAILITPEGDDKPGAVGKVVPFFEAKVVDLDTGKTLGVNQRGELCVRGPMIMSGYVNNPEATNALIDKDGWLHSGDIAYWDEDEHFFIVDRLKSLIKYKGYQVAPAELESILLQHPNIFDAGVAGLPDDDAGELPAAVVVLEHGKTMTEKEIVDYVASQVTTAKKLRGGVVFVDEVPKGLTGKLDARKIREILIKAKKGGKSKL
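Material: Luciferase/luciferin reagent mix; Doses: test compounds dosed from 2 mM stocks in 100% DMSO; Schedule: 10 min incubation after luciferase reagent addition, room temperature; Measured by: luminescence from luciferase reaction; Read-out: luminescence gain marking luciferase activators.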
NF-kB neuron act – activators of NF-kB expression in neurons, primary screen, cell-based, HTS; human neuronal cells, NF-kB reporter expression; active compounds read high; 190,000 compounds, 1.6% hits; fold change at 12.5 µM; in the data active = fold change above about 3.3
FLuc inh counter – firefly luciferase enzyme inhibitors, primary screen, artefact control for luciferase-based inhibitor screens, biochemical, luminescence, ATPLite; 200,000 compounds, 1.5% hits; inhibition, % at 10 µM; 10 min; Luciferin 4-monooxygenase (Photinus pyralis), P08659; AID 1006, 2008;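 active = inhibition above about 50% when tested at 10 µM, limit read from the data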
SDO1 yeast rescue – growth rescue of sdo1-depleted yeast, primary screen, S. cerevisiae, bone marrow failure model | 140,000 compounds, 0.21% hits | S. cerevisiae sdo1-depleted JHY4D growth rescue, OD600 30 h; active compounds read high; pdr5 snq2 efflux-pump mutant strain | z-score at 10 µM | AID 817, 2007;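 active = z-score above 3 at both the 24 hr and the 30 hr optical density reads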;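 note: z-score against mean and SD of all compound wells on the same plate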
STAT1 act – STAT1 signaling activators, primary screen, cell-based, HTS, luciferase reporter; NIH 3T3 STAT1-luciferase reporter, IFN-gamma, luminescence; 100% = IFN-gamma alone, no compound; activation (% of control), % at 5.5 µM; 200,000 compounds, 2.6% hits;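 active = activation above the screen-wide mean activation plus 3 SD, cut at about 130% in these data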;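 note: raw ratio to IFN-gamma control signal so 100% means no change and 0% no light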
STAT1 act conf – STAT1 signaling activators, confirmation, cell-based, HTS, luciferase reporter; AID 1262, 2008; shares compounds with STAT1 act; NIH 3T3 STAT1-luciferase reporter, IFN-gamma potentiation, luminescence; 100% = IFN-gamma EC80 alone, no compound; activation (% of control), % at 5.7 µM; 1,200 compounds, 97% hits;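 active = activation above a set limit carried over from the earlier primary STAT1 screen, cut at about 140% in these data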;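 note: simple ratio to median IFN-gamma plus DMSO wells so 0% means no light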
NFkB act STAT1ct – NF-kB reporter activators, TNF-alpha stimulated, counter-screen for STAT1 activator project, cell-based, HEK293T, luciferase luminescence. shares compounds with STAT1 act. 100% = TNF-alpha with vehicle only. activation (% of control), % at 5.7 µM. 1,200 compounds, 43% hits. AID 1306, 2008;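 active = activation above the mean of solvent-only control wells plus 3 SD, set per campaign, cut at about 130% in these data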;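 note: TNF-alpha given at a submaximal dose yielding about 80% of full reporter signal; values are well signal over median control so 100% means no change and 0% no light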
STAT3 act STAT1c – STAT3 reporter activation by STAT1 hits, confirmation, counter-screen for STAT1 activator project, U3A cells, luciferase, luminescence. shares compounds with STAT1 act. IL-6; cells lack STAT1; 100 = IL-6 alone, no compound effect. activation (% of control), % at 5.7 µM. 1,200 compounds, 46% hits. AID 1316, 2008;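 active = activation above the solvent-only control well mean plus 3 SD, set per plate batch, cut at about 110% in these data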;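 note: 0% = no luminescence and 100% = median IL-6 plus DMSO wells; higher means more STAT3 reporter activation so hits are non-selective activators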
Active calls of the source: *; / = not tested or not shown.

SMILES	APP 5'UTR act	FLuc act counter	NF-kB neuron act	FLuc inh counter	SDO1 yeast rescue	STAT1 act	STAT1 act conf	NFkB act STAT1ct	STAT3 act STAT1c
O=C(N/N=C1\CCCc2ccccc21)c1ccccc1Cl	-15	0.9	1.7	11	/	122	/	/	/
C=C(C)CNC(=S)Nc1cccc(N)n1	20	1.1	1.5	-8	/	93	/	/	/
Cc1nn(-c2ccccc2)c(N)c1Sc1ccc([N+](=O)[O-])cc1	6	1	1.2	-3	-0.17	102	/	/	/
O=C(NC12CC3CC(CC(C3)C1)C2)c1ccc(-c2cccc(Cl)c2)o1	192*	0.8	0.82	23	-1.7	164*	210*	143*	128*
C=CCSc1nnc2c(n1)[nH]c1c(C)cccc12	119	0.8	2.4	16	-1.4	154*	176*	118	89
Cc1cccc(C(=O)n2c(=S)nc3ccccn32)c1	122	0.1	4.4*	91*	-0.56	192*	430*	185*	127*
COc1cc(C2C3=C(CC(C)(C)CC3=O)OC3=C2C(=O)CC(C)(C)C3)cc([N+](=O)[O-])c1O	24	1.1	1.1	-6	/	91	/	/	/
O=S1(=O)CCN(Cc2cccc(C(F)(F)F)c2)CC1	111	1	1.2	2	/	89	/	/	/
CC(C)C(=O)Nc1ccc2c(c1)nc1n2CCSC1	24	0.9	1.8	11	-0.33	104	/	/	/
CC(C)C(=O)N1CCN(c2ccc(NC(=O)c3ccc(Br)o3)cc2)CC1	17	1	1	-4	1.1	97	/	/	/
Clc1ccc(OCc2nc(-c3ccncc3)no2)c(Br)c1	250*	0.8	4*	25	-2.6	152*	233*	141*	123*
O=C(c1cc(-c2ccc(Cl)c(Cl)c2)on1)N1CCCCC1	37	1	3.2	2	-1	159*	188*	137*	114*
CN(/N=C/c1ccncc1)c1cnc2ccccc2n1	181*	0.4	3.7*	56*	/	153*	195*	130	124*
COC(=O)c1cn(NC(=O)C2CCC(C)CC2)c(=O)c2ccccc12 (configuration not stated)	15	1.1	1	-7	0.35	100	/	/	/
C=CCC(NC(C)c1ccccc1)c1ccco1 (configuration not stated)	18	1	1	1	1.1	102	/	/	/
N#C/C(=C\c1ccc(N2CCOCC2)cc1)c1ccccc1	208*	0.6	2.5	42	-0.6	174*	226*	143*	108
Brc1ccc(-c2noc(CCc3ccccc3)n2)cc1	18	/	/	/	/	101	/	/	/
CC(C)CC(NC(N)=O)C(=O)NCc1ccccc1Cl (configuration not stated)	-4	1	1.1	4	/	110	/	/	/
CCc1ccc(Nc2nnc(SC3CCOC3=O)s2)cc1 (configuration not stated)	-8	0.7	0.96	27	1.8	101	/	/	/
O=C(CCc1ccccc1)Nc1cc2c(cc1Cl)OCCO2	82	0.9	2.5	8	0.11	158*	181*	139*	115*
COc1ccc(N/C=C/C(=O)c2ccc3c(c2)OCO3)cc1OC	13	0.4	1.8	60*	2	161*	178*	136*	105
COc1cc(/C=N/NC(=S)Nc2cccc(C(=O)O)c2)ccc1O	-12	0.7	1.2	25	0.98	36	/	/	/
Cn1cccc1/C=C1\SC(=O)N(c2ccccc2)C1=O	117	0.5	2.8	52*	1	159*	190*	129	102
COc1cc(/C=N/OCC(=O)NC2CCCCC2C)ccc1OCc1ccc(Cl)cc1 (configuration not stated)	141*	0.9	5*	10	-0.47	158*	182*	134*	107
O=C(Nc1ccc(NC(=O)c2cccs2)cn1)c1ccccc1	136*	0.8	3.8*	17	/	153*	201*	133	115*
SMILES	APP 5'UTR act	FLuc act counter	NF-kB neuron act	FLuc inh counter	SDO1 yeast rescue	STAT1 act	STAT1 act conf	NFkB act STAT1ct	STAT3 act STAT1c
O=C(Oc1cccnc1)c1ccccc1[N+](=O)[O-]	-6	1	1.1	-3	0.16	99	/	/	/
CN1/C(=C\C(=O)c2cccs2)Sc2ccccc21	168*	0.2	7.5*	82*	-2	169*	222*	117	161*
CCOC(=O)c1cnc(SCCc2ccccc2)nc1N	190*	0.9	6.9*	15	0.05	165*	189*	131	119*
COc1ccc(/C(C)=N/N2C(=O)c3ccccc3NC2c2ccc(O)c(OC)c2)cc1 (configuration not stated)	26	0.7	1.4	27	/	112	/	/	/
N#Cc1nc(-c2ccc(OCc3ccccc3)cc2)oc1NCc1ccco1	1	1.1	1.1	-11	-0.4	94	/	/	/
O=C(Nc1cccc2ccccc12)/C(Cl)=C/c1ccccc1	16	0.9	1.3	10	-0.85	108	/	/	/
COCCNC(C(=O)Nc1cc(Cl)cc(Cl)c1)c1ccccc1 (configuration not stated)	3	1	0.87	-1	0.15	91	/	/	/
Nc1nc(-c2ccccc2)nc2sc3c(c12)CCCC3	180*	0.1	11*	85*	-1.2	191*	249*	136*	139*
Cc1nc2c(N=Nc3ccccc3F)c(N)nn2c(N)c1C#N	-8	1	0.77	4	/	166*	146*	125	123*
CN(C)CCCNC(=S)NCCNc1nc2cc3c(cc2cc1C#N)OCO3	-5	1.1	1	-7	/	112	/	/	/
COc1ccc(-c2nc3ccccc3s2)cc1NC(C)=O	154*	0.8	2.4	19	/	173*	195*	130	119*
COc1ccc(C(C)(C)C)cc1NC(=S)NCCN1CCOCC1	14	1	0.9	-2	0.21	103	/	/	/
